In data set [1] the target is Melatonin receptor type 1A (Homo sapiens, UniProt P48039). Put plainly: Agonist activity at human MT1 receptor expressed in HEK293 cells at 1 mM after 24 hrs by Fluo-8 dye-based calcium assay relative to control. The format is functional, cell-based. Summed up: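 Fluo-8 calcium assay in HEK293 cells stably expressing human MT1 or MT2, seeded 4×10^4/well and incubated 24 h. Compounds tested at 1.00 mM, agomelatine positive control at 3.33 µM; fluorescence at ex 485/em 525 nm. Agonism expressed as mean ± SD, n = 3.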

Data set [2] in a line: Drug metabolism in Sprague-Dawley rat feces assessed as 5'-(1-hydroxyallyl)-5-(1-hydroxypropyl)-2'-((2S,3R,4S,5S,6R)-3,4,5-trihydroxy-6-(hydroxymethyl)tetrahydro-2H-pyran-2-yloxy)biphenyl-2-yl hydrogen sulfate formation at 100 mg/kg, po by UPLC-IT-TOF-MS analysis. The format is ADME, organism-based. Conditions: in vivo. Summed up: (§1)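 Rats (n = 6) housed in metabolic cages received 100.0 mg/kg orally; controls received 0.5% CMC-Na. Plasma, urine and faeces were collected and analyzed by LC-IT-TOF-MS on a C18 column at 30 °C. Gradient 5–100% acetonitrile with 0.05% formic acid over 18 min at 0.2 mL/min; positive and negative ion MS/MS.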

Data set [3] relates to Rattus norvegicus. Nature of the data set: Toxicity in Sprague-Dawley rat assessed as change in breathing rate at 2000 mg/kg, po measured continuously for first 4 hrs followed by measured every hour for next 24 hrs and at 6 hrs intervals for following 48 hrs post dose. The format is organism-based. The following applies: in vivo. Summed up:
(§2)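 Followed OECD 425 in adult SD rats (180–220 g), three groups of six. Vehicle control received 0.5% CMC-Na orally; separate male and female groups received 2000 mg/kg orally. Endpoints observed: behaviour, breathing, cutaneous effects, sensory nervous system responses, gastrointestinal effects and deaths.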

A short description of data set [4]: Drug metabolism in Sprague-Dawley rat plasma assessed as 5,5'-bis(1-hydroxyallyl)biphenyl-2,2'-diol formation at 100 mg/kg, po by UPLC-IT-TOF-MS analysis. The format is ADME, organism-based. The following applies: in vivo. Summed up: (§3)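 Male/unspecified SD rats (n = 6) housed individually in metabolic cages, dosed orally at 100.0 mg/kg; controls given 0.5% CMC-Na orally. Plasma, urine and faeces collected. LC-IT-TOF-MS on C18 column at 30 °C, formic acid (0.05%) water/acetonitrile gradient 5–100% B over 18 min, 0.2 mL/min; positive and negative ion modes with automatic MS/MS.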

Data set [5] has as its target T1, Melatonin receptor type 1B (Homo sapiens, UniProt P49286).
T1 sequence (P49286 whole entry): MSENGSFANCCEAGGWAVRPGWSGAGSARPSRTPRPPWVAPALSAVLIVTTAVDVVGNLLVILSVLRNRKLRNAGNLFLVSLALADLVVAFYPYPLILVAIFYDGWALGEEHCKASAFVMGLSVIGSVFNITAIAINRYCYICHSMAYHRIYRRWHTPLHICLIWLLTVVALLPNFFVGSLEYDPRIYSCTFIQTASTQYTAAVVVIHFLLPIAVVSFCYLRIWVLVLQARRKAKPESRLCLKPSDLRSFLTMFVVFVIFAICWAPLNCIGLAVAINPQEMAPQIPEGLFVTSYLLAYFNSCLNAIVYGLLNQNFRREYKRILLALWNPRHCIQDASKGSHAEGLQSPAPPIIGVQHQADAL
Put plainly: Agonist activity at human MT2 receptor expressed in HEK293 cells after 24 hrs by Fluo-8 dye-based calcium assay. The class given is functional, cell-based. Summed up: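 Fluo-8 calcium flux in HEK293 cells stably expressing human MT1 or MT2, grown in DMEM + 10% FBS at 37 °C, seeded 4×10^4/well and incubated 24 h. Compounds in DMSO/HBSS at several concentrations; fluorescence read at room temperature (ex 485, em 525 nm). Triplicate wells, three independent experiments; EC50 by nonlinear regression.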

Data set [6] deals with Mus musculus. Put plainly: Increase in norepinephrine level in Kunming mouse frontal cortex at 40 mg/kg, po treated for 7 days by HPLC-ECD analysis. The format is functional, organism-based. Summed up:
(§4)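 Male Kunming mice (18–20 g) given vehicle or 40 mg/kg for 7 days, then killed by cervical dislocation. Frontal cortex, hippocampus, striatum, hypothalamus and thalamus dissected on ice, homogenized in ice-cold 0.2 M perchloric acid with 0.1 mM EDTA, centrifuged 15,000 rpm, 20 min, 4 °C. Supernatant analysed by HPLC-ECD at +0.50 V; phosphate/octanesulfonate mobile phase pH 3.0 with 12% methanol. Levels in ng/g, mean ± SEM.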

Data set [7] can be described thus: Drug metabolism in Sprague-Dawley rat feces assessed as (2S,3S,4S,5R,6S)-3,4,5-trihydroxy-6-(5-(1-hydroxyallyl)-5'-(1-hydroxypropyl)-2'-((2S,3R,4S,5S,6R)-3,4,5-trihydroxy-6-(hydroxymethyl)tetrahydro-2H-pyran-2-yloxy)biphenyl-2-yloxy)tetrahydro-2H-pyran-2-carboxylic acid formation at 100 mg/kg, po by UPLC-IT-TOF-MS analysis. The format is ADME, organism-based. Conditions: in vivo. Summed up: as §1

Data set [8] in a line: Drug metabolism in Sprague-Dawley rat plasma assessed as (2S,3R,4S,5S,6R)-2-(5,5'-diallyl-2'-methoxybiphenyl-2-yloxy)-6-(hydroxymethyl)tetrahydro-2H-pyran-3,4,5-triol formation at 100 mg/kg, po by UPLC-IT-TOF-MS analysis. The class given is ADME, organism-based. The following applies: in vivo. Summed up:
as §1

For data set [9], the system named is Mus musculus. Nature of the data set: Increase in ratio of 5-hydroxyindole-3-acetic acid to 5-hydroxytryptamine level in Kunming mouse hippocampus at 40 mg/kg, po treated for 7 days by HPLC-ECD analysis. The format is functional, organism-based. Summed up:
as §4

A short description of data set [10]: Drug level in Sprague-Dawley rat urine at 100 mg/kg, po by UPLC-IT-TOF-MS analysis. Conditions: in vivo. The format is ADME, organism-based. Summed up: as §1
The nature of data set [11]: Drug metabolism in Sprague-Dawley rat urine assessed as 5,5'-bis(1-hydroxyallyl)biphenyl-2,2'-diol formation at 100 mg/kg, po by UPLC-IT-TOF-MS analysis. The class given is ADME, organism-based. The following applies: in vivo. Summed up: as §3
Data set [12] is described as follows: Drug metabolism in Sprague-Dawley rat plasma assessed as (2S,3R,4S,5S,6R)-2-(5'-allyl-2'-hydroxy-5-(1-hydroxyallyl)biphenyl-2-yloxy)-6-(hydroxymethyl)tetrahydro-2H-pyran-3,4,5-triol formation at 100 mg/kg, po by UPLC-IT-TOF-MS analysis. The class given is ADME, organism-based. The following applies: in vivo. Summed up:
as §1

The test system of data set [13] is Rattus norvegicus. Nature of the data set: Toxicity in Sprague-Dawley rat assessed as change in sensory nervous system responses at 2000 mg/kg, po measured continuously for first 4 hrs followed by measured every hour for next 24 hrs and at 6 hrs intervals for following 48 hrs post dose. The format is organism-based. Conditions: in vivo. Summed up: as §2
Data set [14] relates to Mus musculus. Nature of the data set: Decrease in dopamine level in Kunming mouse hypothalamus at 40 mg/kg, po treated for 7 days by HPLC-ECD analysis. The format is functional, organism-based. Summed up:
(§5)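 Male Kunming mice received vehicle or 40 mg/kg for 7 days, then were killed by cervical dislocation and the brain regions dissected on ice. Tissue was homogenized in ice-cold 0.2 M perchloric acid with 0.1 mM EDTA and centrifuged at 15,000 rpm, 20 min, 4 °C. Supernatant was analyzed by HPLC-ECD (+0.50 V; phosphate/octanesulfonate mobile phase, pH 3.0). Results in ng/g, mean ± SEM.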

For data set [15], the system named is Mus musculus. Nature of the data set: Increase in 3,4-dihydroxyphenylacetic acid level in Kunming mouse hypothalamus at 40 mg/kg, po treated for 7 days by HPLC-ECD analysis. The format is functional, organism-based. Summed up: as §4
For data set [16], the system named is Mus musculus. Nature of the data set: Decrease in dopamine level in Kunming mouse thalamus at 40 mg/kg, po treated for 7 days by HPLC-ECD analysis. The format is functional, organism-based. Summed up: as §5
A short description of data set [17]: Drug metabolism in Sprague-Dawley rat feces assessed as 5,5'-bis(1-hydroxyallyl)biphenyl-2,2'-diol formation at 100 mg/kg, po by UPLC-IT-TOF-MS analysis. The format is ADME, organism-based. Conditions: in vivo. Summed up: as §1

The text below walks through data of ChEMBL document CHEMBL4270555, “Synthesis and biological evaluation of magnolol derivatives as melatonergic receptor agonists with potential use in depression” (Eur J Med Chem, 2018).

pEC50: −log10 of the molar value. The source made the active and inactive calls. The rule behind the calls is not given here.

Melatonin receptor type 1A, sequence (P48039 whole entry): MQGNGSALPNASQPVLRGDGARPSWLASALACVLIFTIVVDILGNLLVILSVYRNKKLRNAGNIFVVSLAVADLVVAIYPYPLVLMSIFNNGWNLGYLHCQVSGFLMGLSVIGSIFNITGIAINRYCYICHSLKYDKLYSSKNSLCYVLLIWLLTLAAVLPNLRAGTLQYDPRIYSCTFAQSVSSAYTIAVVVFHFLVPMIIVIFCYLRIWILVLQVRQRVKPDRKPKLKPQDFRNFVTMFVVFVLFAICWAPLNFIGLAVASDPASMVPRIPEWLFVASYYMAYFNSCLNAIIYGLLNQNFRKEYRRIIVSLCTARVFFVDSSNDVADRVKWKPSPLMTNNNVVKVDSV

One may read the pEC50 as −log10 of the EC50, conventionally taken in molar units. As to `C=CCc1ccc(O)c(-c2cc(CC=C)ccc2O[C@@H]2O[C@H](CO)[C@@H](O)[C@H](O)[C@H]2O)c1`, the Activity was 108% in [1], “Non-Toxic” in data set [3] and “Non-Toxic” in data set [13]. Moreover, the Drug metabolism entry was “Metabolite_Notdetected” in data set [2]; “Metabolite_Notdetected” in data set [4]; “Metabolite_Detected” in [7]; “Metabolite_Detected” in [8]; “Metabolite_Detected” in data set [11]; “Metabolite_Notdetected” in data set [12]. The Drug metabolism result in data set [17] is reported as “Metabolite_Detected”. Moreover, in [5], the pEC50 is 3.42. Moreover, the outcome in [6], in [9], in [14], in data set [15] and in [16] was Active. Further, the Drug uptake result in data set [10] is “Not Active”.
